Source: ChEMBL document CHEMBL1137141, “Synthesis of new coumarin 3-(N-aryl) sulfonamides and their anticancer activity” (2004)

Columns and labels:
Type in all cases: functional
[1] = tested on: K562; test: Concentration required to inhibit growth of K562 cells by 50% after 96h of treatment; conditions: Homo sapiens, K562, 96 h
Summary of the method: (§1)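 Cells (1 × 10⁵) were plated in 6-well dishes. Test agents were added 24 h later at five concentrations over a 2-log span (1–100 µM) and left on continuously for 96 h. Viable cells were counted by trypan blue exclusion on a hemacytometer and expressed as a percentage of DMSO-treated wells. GI50 was read from dose–response curves of % cells versus concentration.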

[2] = tested on: DU-145; test: Concentration required to inhibit growth of DU145 cells by 50% after 96h of treatment; conditions: Homo sapiens, DU-145, 96 h; summary of the method: as §1
[3] = tested on: DLD-1; test: Concentration required to inhibit growth of DLD-1 cells by 50% after 96h of treatment; conditions: Homo sapiens, DLD-1, 96 h; summary of the method: as §1
[4] = tested on: BT-20; test: Concentration required to inhibit growth of BT20 cells by 50% after 96h of treatment; conditions: Homo sapiens, BT-20, 96 h; summary of the method: as §1
[5] = tested on: NCI-H157; test: Concentration required to inhibit growth of H157 cells by 50% after 96h of treatment; conditions: Homo sapiens, NCI-H157, 96 h; summary of the method: as §1

Structure (SMILES)	GI50 [1] [µM]	GI50 [2] [µM]	GI50 [3] [µM]	GI50 [4] [µM]	GI50 [5] [µM]
COc1ccc(NS(=O)(=O)c2cc3cc(Cl)ccc3oc2=O)cc1	23	22	32	27	28
CCOc1cccc2cc(S(=O)(=O)Nc3ccc(Br)cc3)c(=O)oc12	58	52	85	64	74
COc1ccc(NS(=O)(=O)c2cc3cc(Cl)ccc3oc2=O)cc1O	51	42	82	65	76
O=c1oc2c(Br)cccc2cc1S(=O)(=O)Nc1ccc(Br)cc1	16	12	14	12	15
O=c1oc2c(Cl)cccc2cc1S(=O)(=O)Nc1ccc(Br)cc1	11	14	18	17	16
COc1ccc(NS(=O)(=O)c2cc3cccc(Br)c3oc2=O)cc1	14	15	20	16	18
CCOc1cccc2cc(S(=O)(=O)Nc3ccc(OC)cc3)c(=O)oc12	48	57	78	52	74
COc1ccc2oc(=O)c(S(=O)(=O)Nc3ccc(F)c(N)c3)cc2c1	44	56	92	68	78
COc1ccc2oc(=O)c(S(=O)(=O)Nc3ccc(Br)cc3)cc2c1	27	25	38	18	32
CCOc1cccc2cc(S(=O)(=O)Nc3ccc(F)c(N)c3)c(=O)oc12	42	48	80	54	72
